Assay results from ChEMBL document CHEMBL1147883, “Design, synthesis, and biological evaluation of substituted-N-(thieno[2,3-b]pyridin-3-yl)-guanidines, N-(1H-pyrrolo[2,3-b]pyridin-3-yl)-guanidines, and N-(1H-indol-3-yl)-guanidines” (2007).

Tests used:
Assay type in all cases: functional, Rattus norvegicus
[1] = Insulinotropic activity in RIN5F cells assessed as stimulation of glucose-dependent insulin secretion per ug of protein at 0.1 uM
How it was run: (§1)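 Seeded at 0.2×10^6 cells/well, grown overnight to 80% confluence. PBS wash, then 40 min preincubation in Krebs-Ringer Hepes buffer (1.1 mM glucose, 0.5% BSA, pH 7.4). Supernatant insulin measured by rat insulin ELISA and normalized to total protein (pg/µg/h). n = 3, mean ± SD.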

[2] = Insulinotropic activity in RIN5F cells assessed as stimulation of glucose-dependent insulin secretion per ug of protein at 1 uM; how it was run: as §1
[3] = Insulinotropic activity in RIN5F cells assessed as stimulation of glucose-dependent insulin secretion per microgram of protein at 10 uM; how it was run: as §1

CCc1[nH]c2ccc(Cl)cc2c1NC(=N)N gave an Activity [1] of 15.8 pg/h, an Activity [2] of 19.5 pg/h and an Activity [3] of 35.2 pg/h.
In the case of N=C(N)Nc1c(Cc2ccccc2)[nH]c2ccccc12, the Activity [1] is reported as 11.1 pg/h, the Activity [2] is reported as 13.1 pg/h and the Activity [3] is reported as 15.1 pg/h.
Compound N=C(N)Nc1c(-c2ccccc2)[nH]c2ncccc12 has an Activity [1] of 11.5 pg/h, an Activity [2] of 15.5 pg/h and an Activity [3] of 28.5 pg/h.
CCc1[nH]c2ncc(Cl)cc2c1NC(=N)N showed an Activity [1] of 15.1 pg/h, an Activity [2] of 18.1 pg/h and an Activity [3] of 33.1 pg/h.
N=C(N)Nc1c(-c2ccccc2)[nH]c2ncc(Cl)cc12 gave an Activity [1] of 15.2 pg/h, an Activity [2] of 18.1 pg/h and an Activity [3] of 33.1 pg/h.
With N=C(N)Nc1c(C2CCCCC2)[nH]c2ncc(Cl)cc12 the Activity [1] was 10.8 pg/h, the Activity [2] was 13.1 pg/h and the Activity [3] was 15.1 pg/h.
With N=C(N)Nc1c(Cc2ccccc2)[nH]c2ncc(Cl)cc12 the Activity [1] was 10.9 pg/h, the Activity [2] was 12.9 pg/h and the Activity [3] was 15 pg/h.
CCc1sc2ncccc2c1NC(=N)N gave an Activity [1] of 10.6 pg/h, an Activity [2] of 12.6 pg/h and an Activity [3] of 14.6 pg/h.
For CCc1sc2ncc(Cl)cc2c1NC(=N)N, the Activity [1] was 14.8 pg/h, the Activity [2] was 17.8 pg/h and the Activity [3] was 31.5 pg/h.
Compound N=C(N)Nc1c(Cc2ccccc2)sc2ncc(Cl)cc12 has an Activity [1] of 10.6 pg/h, an Activity [2] of 12.6 pg/h and an Activity [3] of 14.5 pg/h.
With N=C(N)Nc1c[nH]c2ncccc12 the Activity [1] was 10.5 pg/h, the Activity [2] was 12.5 pg/h and the Activity [3] was 14.5 pg/h.
Compound N=C(N)Nc1csc2ncc(Cl)cc12 has an Activity [1] of 10.2 pg/h, an Activity [2] of 12.2 pg/h and an Activity [3] of 14.2 pg/h.
Compound Cc1[nH]c2ncc(Cl)cc2c1NC(=N)N has an Activity [1] of 15.5 pg/h, an Activity [2] of 19.1 pg/h and an Activity [3] of 35.1 pg/h.
Cc1sc2ncccc2c1NC(=N)N gave an Activity [1] of 11.1 pg/h, an Activity [2] of 15.1 pg/h and an Activity [3] of 29.1 pg/h.
Cc1[nH]c2ccc(Cl)cc2c1C1=NCCN1 gave an Activity [1] of 16.4 pg/h, an Activity [2] of 20.6 pg/h and an Activity [3] of 36.4 pg/h.
Work on Cc1[nH]c2ccc(Cl)cc2c1NC(=N)N yielded an Activity [1] of 16.1 pg/h, an Activity [2] of 20.1 pg/h and an Activity [3] of 36 pg/h.
Compound N=C(N)Nc1c(-c2ccccc2)[nH]c2ccccc12 has an Activity [1] of 12.1 pg/h, an Activity [2] of 16.1 pg/h and an Activity [3] of 29.1 pg/h.
N=C(N)Nc1c(C2CCCCC2)[nH]c2ccccc12 gave an Activity [1] of 10.9 pg/h, an Activity [2] of 13.1 pg/h and an Activity [3] of 15.1 pg/h.
Work on N=C(N)Nc1c(C2CCCCC2)[nH]c2ccc(Cl)cc12 yielded an Activity [1] of 11.2 pg/h, an Activity [2] of 13.2 pg/h and an Activity [3] of 15.9 pg/h.
In the case of N=C(N)Nc1c(Cc2ccccc2)[nH]c2ccc(Cl)cc12, the Activity [1] is reported as 11.2 pg/h, the Activity [2] is reported as 13.2 pg/h and the Activity [3] is reported as 15.4 pg/h.
Work on N=C(N)Nc1c[nH]c2ccc(Cl)cc12 yielded an Activity [1] of 11.1 pg/h, an Activity [2] of 13.2 pg/h and an Activity [3] of 15.5 pg/h.
In the case of CCc1[nH]c2ccccc2c1NC(=N)N, the Activity [1] is reported as 11.1 pg/h, the Activity [2] is reported as 13.4 pg/h and the Activity [3] is reported as 16.1 pg/h.
Compound N=C(N)Nc1c(-c2ccccc2)[nH]c2ccc(Cl)cc12 has an Activity [1] of 15.9 pg/h, an Activity [2] of 19.5 pg/h and an Activity [3] of 35.5 pg/h.
For N=C(N)Nc1c[nH]c2ccccc12, the Activity [1] was 10.9 pg/h, the Activity [2] was 13 pg/h and the Activity [3] was 15 pg/h.
Work on Cc1sc2ncc(Cl)cc2c1NC(=N)N yielded an Activity [1] of 15.1 pg/h, an Activity [2] of 18.1 pg/h and an Activity [3] of 32.1 pg/h.
Work on N=C(N)Nc1c(Cc2ccccc2)[nH]c2ncccc12 yielded an Activity [1] of 10.9 pg/h, an Activity [2] of 12.6 pg/h and an Activity [3] of 14.9 pg/h.
Work on N=C(N)Nc1c(-c2ccccc2)sc2ncccc12 yielded an Activity [1] of 11.1 pg/h, an Activity [2] of 15.1 pg/h and an Activity [3] of 27.9 pg/h.
With N=C(N)Nc1c(C2CCCCC2)sc2ncccc12 the Activity [1] was 10.1 pg/h, the Activity [2] was 12.1 pg/h and the Activity [3] was 14.1 pg/h.
Work on N=C(N)Nc1c(C2CCCCC2)sc2ncc(Cl)cc12 yielded an Activity [1] of 10.5 pg/h, an Activity [2] of 12.5 pg/h and an Activity [3] of 14.5 pg/h.
For N=C(N)Nc1c(Cc2ccccc2)sc2ncccc12, the Activity [1] was 10.5 pg/h, the Activity [2] was 12.5 pg/h and the Activity [3] was 14.5 pg/h.
Work on Cc1[nH]c2ncccc2c1NC(=N)N yielded an Activity [1] of 11.5 pg/h, an Activity [2] of 15.5 pg/h and an Activity [3] of 29.5 pg/h.
Work on Cc1[nH]c2ccccc2c1NC(=N)N yielded an Activity [1] of 12.1 pg/h, an Activity [2] of 16.1 pg/h and an Activity [3] of 30.1 pg/h.
In the case of N=C(N)Nc1csc2ncccc12, the Activity [1] is reported as 10.1 pg/h, the Activity [2] is reported as 12.1 pg/h and the Activity [3] is reported as 14.1 pg/h.
For N=C(N)Nc1c(C2CCCCC2)[nH]c2ncccc12, the Activity [1] was 10.2 pg/h, the Activity [2] was 12.5 pg/h and the Activity [3] was 14.5 pg/h.
CCc1[nH]c2ncccc2c1NC(=N)N showed an Activity [1] of 10.8 pg/h, an Activity [2] of 13 pg/h and an Activity [3] of 15 pg/h.
With N=C(N)Nc1c[nH]c2ncc(Cl)cc12 the Activity [1] was 10.5 pg/h, the Activity [2] was 12.5 pg/h and the Activity [3] was 14.6 pg/h.
For N=C(N)Nc1c(-c2ccccc2)sc2ncc(Cl)cc12, the Activity [1] was 14.9 pg/h, the Activity [2] was 17.8 pg/h and the Activity [3] was 31.6 pg/h.
For CCCCNC(=O)NS(=O)(=O)c1ccc(C)cc1 [TOLBUTAMIDE], the Activity [1] was 19.9 pg/h and the Activity [2] was 27.1 pg/h.
